Values after ≈ are worked out from the molar mass of the structure shown.
Key:
Format in all cases: functional
[1] = In vitro activity against Staphylococcus aureus DNA gyrase subunit B supercoiling, expressed as IC50 novobiocin / IC50 compound
Enterococcus faecium = test: Antibacterial activity against vancomycin, teicoplanin, erythromycin resistant Enterococcus faecium
Summary of the method: (§1)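 MIC read after 24 h incubation by two-fold broth microdilution. Strains are tested with their labelled resistance phenotypes (ofloxacin, oxacillin, erythromycin, novobiocin, teicoplanin or vancomycin resistance, as given in each strain designation).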

Streptococcus pyogenes = test: Antibacterial activity tested against Streptococcus pyogenes 02AIUC1
Summary of the method: (§2)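 MIC by 2-fold broth microdilution, read after 24 h incubation; strain resistance phenotypes noted.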

Staphylococcus aureus [2] = test: Antibacterial activity against Staphylococcus aureus 011HT3; summary of the method: as §2
Staphylococcus aureus [3] = test: Antibacterial activity tested against novobiocin resistant Staphylococcus aureus 011HT1; summary of the method: as §2
[4] = system: Staphylococcus epidermidis; test: Antibacterial activity against oxacillin resistant Staphylococcus epidermidis 012GO42; summary of the method: as §1
Escherichia coli = test: In vitro activity against Escherichia coli DNA gyrase subunit B supercoiling, expressed as IC50 novobiocin / IC50 compound
Staphylococcus aureus [5] = test: Antibacterial activity against ofloxacin,oxacillin,erythromycin resistant Staphylococcus aureus 011GO64.; summary of the method: as §1

SMILES	Ratio [1]	MIC (Enterococcus faecium)	MIC (Streptococcus pyogenes)	MIC (Staphylococcus aureus [2])	MIC (Staphylococcus aureus [3])	MIC [4]	Ratio (Escherichia coli)	MIC (Staphylococcus aureus [5])
C#CCONC(=O)O[C@H]1[C@@H](O)[C@H](Oc2ccc3c(O)c(C(=O)NOCC=C(C)C)c(=O)oc3c2C)OC(C)(C)[C@@H]1OC	2	0.3 µg/mL (≈ 0.508 µM)	0.08 µg/mL (≈ 0.135 µM)	< 0.04 µg/mL	0.6 µg/mL (≈ 1.02 µM)	0.15 µg/mL (≈ 0.254 µM)		
C#CCONC(=O)O[C@H]1[C@@H](O)[C@H](Oc2ccc3c(=O)c(C(=O)OCC)c(O)oc3c2C)OC(C)(C)[C@@H]1OC		10 µg/mL (≈ 18.7 µM)	20 µg/mL (≈ 37.3 µM)	1.2 µg/mL (≈ 2.24 µM)	> 40 µg/mL	0.3 µg/mL (≈ 0.56 µM)	5.6	2.5 µg/mL (≈ 4.67 µM)
CCOC(=O)c1c(O)oc2c(C)c(O[C@@H]3OC(C)(C)[C@H](OC)[C@@H](OC(=O)NOC)[C@H]3O)ccc2c1=O		> 40 µg/mL	> 40 µg/mL	> 40 µg/mL	> 40 µg/mL	> 40 µg/mL	0.66	
C#CCONC(=O)O[C@H]1[C@@H](O)[C@H](Oc2ccc3c(O)c(C(C)=O)c(=O)oc3c2C)OC(C)(C)[C@@H]1OC	8.1	1.2 µg/mL (≈ 2.37 µM)	0.3 µg/mL (≈ 0.593 µM)	< 0.04 µg/mL	2.5 µg/mL (≈ 4.95 µM)	< 0.04 µg/mL		0.6 µg/mL (≈ 1.19 µM)
C#CCONC(=O)O[C@H]1[C@@H](O)[C@H](Oc2ccc3c(=O)c(/C(C)=N/OC)c(O)oc3c2C)OC(C)(C)[C@@H]1OC	12.5	2.5 µg/mL (≈ 4.68 µM)	0.6 µg/mL (≈ 1.12 µM)	0.15 µg/mL (≈ 0.281 µM)	5 µg/mL (≈ 9.35 µM)	0.08 µg/mL (≈ 0.15 µM)		0.15 µg/mL (≈ 0.281 µM)
CCOC(=O)c1c(O)oc2c(C)c(O[C@@H]3OC(C)(C)[C@H](OC)[C@@H](OC(=O)NC(C)C)[C@H]3O)ccc2c1=O		> 40 µg/mL	> 40 µg/mL	> 40 µg/mL	> 40 µg/mL	> 40 µg/mL	0.025	
C#CCNC(=O)O[C@H]1[C@@H](O)[C@H](Oc2ccc3c(=O)c(C(=O)OCC)c(O)oc3c2C)OC(C)(C)[C@@H]1OC		> 40 µg/mL	> 40 µg/mL	40 µg/mL (≈ 77 µM)	> 40 µg/mL	20 µg/mL (≈ 38.5 µM)	0.38	
C#CCONC(=O)O[C@H]1[C@@H](O)[C@H](Oc2ccc3c(=O)c(C(=O)NOC)c(O)oc3c2C)OC(C)(C)[C@@H]1OC	11.1	2.5 µg/mL (≈ 4.66 µM)	0.6 µg/mL (≈ 1.12 µM)	0.08 µg/mL (≈ 0.149 µM)	10 µg/mL (≈ 18.6 µM)	0.08 µg/mL (≈ 0.149 µM)		0.6 µg/mL (≈ 1.12 µM)
C#CCONC(=O)O[C@H]1[C@@H](O)[C@H](Oc2ccc3c(O)c(C(=O)NCCN4CCOCC4)c(=O)oc3c2C)OC(C)(C)[C@@H]1OC	2.6	2.5 µg/mL (≈ 4.03 µM)	1.2 µg/mL (≈ 1.94 µM)	< 0.04 µg/mL	1.2 µg/mL (≈ 1.94 µM)	0.08 µg/mL (≈ 0.129 µM)		0.08 µg/mL (≈ 0.129 µM)
CCONC(=O)OC1[C@@H](O)[C@H](Oc2ccc3c(O)c(C(=O)OCC)c(=O)oc3c2C)OC(C)(C)[C@@H]1OC (single isomer, unassigned)		> 40 µg/mL	40 µg/mL (≈ 76.1 µM)	20 µg/mL (≈ 38.1 µM)	> 40 µg/mL	> 40 µg/mL	2	
C=CCONC(=O)O[C@H]1[C@@H](O)[C@H](Oc2ccc3c(=O)c(C(=O)OCC)c(O)oc3c2C)OC(C)(C)[C@@H]1OC		> 40 µg/mL	20 µg/mL (≈ 37.2 µM)	10 µg/mL (≈ 18.6 µM)	> 40 µg/mL	20 µg/mL (≈ 37.2 µM)	2	20 µg/mL (≈ 37.2 µM)
C#CCONC(=O)O[C@H]1[C@@H](O)[C@H](Oc2ccc3c(O)c(/C(C)=N/OCCN4CCOCC4)c(=O)oc3c2C)OC(C)(C)[C@@H]1OC	4	20 µg/mL (≈ 31.6 µM)	1.2 µg/mL (≈ 1.89 µM)	0.15 µg/mL (≈ 0.237 µM)	5 µg/mL (≈ 7.89 µM)	0.15 µg/mL (≈ 0.237 µM)		0.6 µg/mL (≈ 0.947 µM)
CCOC(=O)c1c(O)oc2c(C)c(O[C@@H]3OC(C)(C)[C@H](OC)[C@@H](OC(N)=O)[C@H]3O)ccc2c1=O		> 40 µg/mL	> 40 µg/mL	> 40 µg/mL	> 40 µg/mL		1.6	
C#CCONC(=O)O[C@H]1[C@@H](O)[C@H](Oc2ccc3c(O)c(C(=O)Nc4cccnc4)c(=O)oc3c2C)OC(C)(C)[C@@H]1OC	0.67	0.6 µg/mL (≈ 1.03 µM)	0.08 µg/mL (≈ 0.137 µM)	< 0.04 µg/mL	1.2 µg/mL (≈ 2.06 µM)	< 0.04 µg/mL		
CO[C@@H]1[C@@H](OC(=O)c2ccc(C)[nH]2)[C@@H](O)[C@H](Oc2ccc3c(O)c(C(C)=O)c(=O)oc3c2C)OC1(C)C		2.5 µg/mL (≈ 4.85 µM)	0.3 µg/mL (≈ 0.582 µM)	< 0.04 µg/mL	5 µg/mL (≈ 9.7 µM)		2	
CCOC(=O)c1c(O)oc2c(C)c(O[C@@H]3OC(C)(C)[C@H](OC)[C@@H](OC(=O)NOC(C)C)[C@H]3O)ccc2c1=O		> 40 µg/mL	> 40 µg/mL	> 40 µg/mL	> 40 µg/mL	> 40 µg/mL	2	
C#CCONC(=O)O[C@H]1[C@@H](O)[C@H](Oc2ccc3c(O)c(C(N)=O)c(=O)oc3c2C)OC(C)(C)[C@@H]1OC		0.08 µg/mL (≈ 0.158 µM)	0.6 µg/mL (≈ 1.18 µM)	< 0.04 µg/mL	0.3 µg/mL (≈ 0.592 µM)	< 0.04 µg/mL	1	
C#CCONC(=O)O[C@H]1[C@@H](O)[C@H](Oc2ccc3c(=O)c(C(=O)NOCC)c(O)oc3c2C)OC(C)(C)[C@@H]1OC	5.6	0.6 µg/mL (≈ 1.09 µM)	0.15 µg/mL (≈ 0.272 µM)	< 0.04 µg/mL	1.2 µg/mL (≈ 2.18 µM)	0.6 µg/mL (≈ 1.09 µM)		0.08 µg/mL (≈ 0.145 µM)
CCOC(=O)c1c(O)oc2c(C)c(O[C@@H]3OC(C)(C)[C@H](OC)[C@@H](OC(=O)c4ccc(C)[nH]4)[C@H]3O)ccc2c1=O		5 µg/mL (≈ 9.17 µM)	0.3 µg/mL (≈ 0.55 µM)	0.3 µg/mL (≈ 0.55 µM)	> 20 µg/mL		3.1	
C#CCONC(=O)O[C@H]1[C@@H](O)[C@H](Oc2ccc3c(O)c(/C(C)=N/OCc4ccsc4)c(=O)oc3c2C)OC(C)(C)[C@@H]1OC	1.3	0.6 µg/mL (≈ 0.973 µM)	0.15 µg/mL (≈ 0.243 µM)	< 0.04 µg/mL	2.5 µg/mL (≈ 4.05 µM)	< 0.04 µg/mL		
C#CCONC(=O)O[C@H]1[C@@H](O)[C@H](Oc2ccc3c(=O)c(/C(C)=N/OCOCCOC)c(O)oc3c2C)OC(C)(C)[C@@H]1OC	4	5 µg/mL (≈ 8.22 µM)	0.6 µg/mL (≈ 0.986 µM)	0.08 µg/mL (≈ 0.131 µM)	10 µg/mL (≈ 16.4 µM)	1.2 µg/mL (≈ 1.97 µM)		0.6 µg/mL (≈ 0.986 µM)
C#CCONC(=O)O[C@H]1[C@@H](O)[C@H](Oc2ccc3c(O)c(C(=O)NCCO)c(=O)oc3c2C)OC(C)(C)[C@@H]1OC	2.6	1.2 µg/mL (≈ 2.18 µM)	0.6 µg/mL (≈ 1.09 µM)	< 0.04 µg/mL	1.2 µg/mL (≈ 2.18 µM)	< 0.04 µg/mL		0.08 µg/mL (≈ 0.145 µM)
CO[C@@H]1[C@@H](OC(N)=O)[C@@H](O)[C@H](Oc2ccc3c(O)c(NC(=O)c4ccc(O)c(CC=C(C)C)c4)c(=O)oc3c2C)OC1(C)C [NOVOBIOCIN]		0.6 µg/mL (≈ 0.979 µM)	0.3 µg/mL (≈ 0.49 µM)	< 0.04 µg/mL	10 µg/mL (≈ 16.3 µM)	< 0.04 µg/mL		
CO[C@@H]1[C@@H](OC(=O)c2ccc(C)[nH]2)[C@@H](O)[C@H](Oc2ccc3c(O)c(C(N)=O)c(=O)oc3c2C)OC1(C)C		2.5 µg/mL (≈ 4.84 µM)	0.15 µg/mL (≈ 0.29 µM)	< 0.04 µg/mL	2.5 µg/mL (≈ 4.84 µM)		1.67	
C=CCNC(=O)O[C@H]1[C@@H](O)[C@H](Oc2ccc3c(=O)c(C(=O)OCC)c(O)oc3c2C)OC(C)(C)[C@@H]1OC		> 40 µg/mL	> 40 µg/mL	> 40 µg/mL	> 40 µg/mL	20 µg/mL (≈ 38.3 µM)	0.38	
CO/N=C(\C)c1c(O)oc2c(C)c(O[C@@H]3OC(C)(C)[C@H](OC)[C@@H](OC(=O)c4ccc(C)[nH]4)[C@H]3O)ccc2c1=O		10 µg/mL (≈ 18.4 µM)	0.3 µg/mL (≈ 0.551 µM)	0.15 µg/mL (≈ 0.275 µM)	40 µg/mL (≈ 73.5 µM)		3.3	

Source: ChEMBL document CHEMBL1132760, “Coumarin inhibitors of gyrase B with N-propargyloxy-carbamate as an effective pyrrole bioisostere” (2000)
